NadD block: inhibitors of S. aureus NadD, primary screen, biochemical, colorimetric, uHTS. Nicotinate-nucleotide adenylyltransferase NadD (Staphylococcus aureus N315). purified NadD enzyme, colorimetric absorbance read-out. inhibition, % at 20 µM. actives 0.78% (n = 360,000). AID 602399, 2012; in the data active means inhibition above about 26%
Scp-1 inhibitor: Scp-1 phosphatase inhibitors, primary screen, biochemical, colorimetric, uHTS. Recombinant Scp1, phosphopeptide, malachite green phosphate absorbance. inhibition, % at 20 µM. actives 0.88% (n = 340,000);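 active means inhibition above about 50% at 20 µM, limit read from the data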;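 further: plate controls were DMSO wells with enzyme for no effect and wells lacking enzyme for full effect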
Target sequence (Q9GZU7 76-261 limits assumed): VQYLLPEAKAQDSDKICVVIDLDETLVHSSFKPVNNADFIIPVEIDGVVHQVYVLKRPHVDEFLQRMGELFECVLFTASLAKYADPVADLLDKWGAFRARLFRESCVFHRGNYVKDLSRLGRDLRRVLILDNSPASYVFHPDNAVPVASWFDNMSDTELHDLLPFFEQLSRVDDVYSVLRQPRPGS
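Test system: SCP-1 catalytic domain; Buffer or medium: Acidic Tris acetate buffer with magnesium and detergent; Also added: Phosphorylated 17-residue peptide substrate; Compound: single 20 µM dose, 1% DMSO; Schedule: enzyme reaction 45 min at room temperature, colour 5 min, stabilisation 30 min; Signal: Phosphate-binding colour reagent, absorbance read at 630 nm.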
SUMO1-SIM PPI: modulators of SUMO1 protein-protein interactions, primary screen, biochemical, uHTS; Small ubiquitin-related modifier 1 (Homo sapiens), P63165; actives 0.33% (n = 360,000); SUMO1 binding to a labelled peptide, TR-FRET, 1 h; inhibition, % at 20 µM; in the data active means inhibition above about 37%
Target sequence (P63165 whole entry, looked up): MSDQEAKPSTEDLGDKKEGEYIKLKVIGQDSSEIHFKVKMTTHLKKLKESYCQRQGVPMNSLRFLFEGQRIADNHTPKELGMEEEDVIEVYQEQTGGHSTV
LMPTP block: LMPTP phosphatase inhibitors, primary screen, biochemical, fluorescence intensity, uHTS; inhibition, % at 20 µM; recombinant LMPTP-A, OMFP fluorogenic substrate; actives 0.22% (n = 360,000); Low molecular weight phosphotyrosine protein phosphatase (Homo sapiens), P24666;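 active means compounds that cut the enzyme signal by at least half of the control window in the single-dose screen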;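 further: plate controls were DMSO wells with enzyme plus substrate for no effect and substrate without enzyme for full effect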
Target sequence (P24666 whole entry, looked up): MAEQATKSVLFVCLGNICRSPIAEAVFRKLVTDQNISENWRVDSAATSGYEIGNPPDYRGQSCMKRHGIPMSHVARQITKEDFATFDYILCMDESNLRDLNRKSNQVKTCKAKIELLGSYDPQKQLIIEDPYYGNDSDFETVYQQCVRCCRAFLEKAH
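Assay system: LMPTP-A phosphatase enzyme | Input: 0.625 nM enzyme | Also added: Fluorogenic phosphatase substrate OMFP at 400 µM final | Compound dosing: One test concentration per compound, 20 µM, with 3% DMSO overall | Schedule: 50 min enzyme reaction at room temperature, protected from light | Signal: Fluorescence intensity | Benchmarks: no-enzyme and uninhibited controls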
DNMT1 inh: human DNMT1 methyltransferase inhibitors, primary screen, biochemical, molecular beacon, fluorescence, HinP1I cleavage, uHTS; actives 0.83% (n = 360,000); inhibition (reported as % activation of signal), % at 10 µM; DNA (cytosine-5)-methyltransferase 1 (Homo sapiens), P26358; in the data active means inhibition above about 50%
STEP inh: STEP phosphatase inhibitors, primary screen, biochemical, fluorescence intensity, uHTS; Tyrosine-protein phosphatase non-receptor type 5 (Homo sapiens), P54829; recombinant STEP, OMFP fluorogenic substrate; inhibition, % at 20 µM; actives 0.25% (n = 360,000);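 active means inhibition at 20 µM, scaled per plate between control wells, above about 37%, limit read from the data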;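 further: 0% = DMSO with enzyme and substrate and 100% = substrate only without enzyme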
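material = STEP tyrosine phosphatase | reagent = fluorogenic phosphatase substrate OMFP at 25 µM final | doses = single compound dose of 20 µM, 1% DMSO final | schedule = 20 min reaction, room temperature, in the dark | measured by = fluorescence, 480/540 nm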
The depositor's hits bear a star; · = no result shown. Hits are enriched below; roughly 2.4% of the tested compounds scored in any of these assays.

SMILES	NadD block	Scp-1 inhibitor	SUMO1-SIM PPI	LMPTP block	DNMT1 inh	STEP inh
Cc1ccc(/C=C2\SC(=S)N(Cc3ccccc3)C2=O)o1	19	-12	-3	4	-19	1
Oc1cc(CNC2CCCCC2)c(O)cc1CNC1CCCCC1	31*	-5	-10	4	-11	5
CCC(=O)N1CCN(c2nc3ccccc3s2)CC1	1	-2	1	-1	0	1
CN1C(=O)/C(=C/c2ccc(-c3ccccc3[N+](=O)[O-])o2)SC1=Nc1ccc(Cl)c(C(=O)O)c1	19	3	39*	2	-10	9
C/C(=N\NC(=O)c1cc(O)ccc1O)c1cccc(NC(=O)c2ccc(Cl)cc2)c1	11	49	44*	44	-13	12
CN(Cc1cnccn1)C(=O)C1CCC(=O)N(CCc2ccc(Cl)cc2)C1 (stereo not given)	-6	-12	-4	-1	2	-1
O=C(c1cc([N+](=O)[O-])[nH]n1)N1CCSCC1	-9	0	2	-1	0	-1
C=CCOc1ccccc1/C=c1\sc2nc(=O)c(C)nn2c1=O	7	8	25	3	53*	3
COc1cc(/C=C2\SC(=Nc3ccccc3)NC2=O)cc(Cl)c1O	14	-11	-43	0	3	0
Cc1ccc(C)c(N2C(=N)S/C(=C\c3ccc(-c4ccccc4C(=O)O)o3)C2=O)c1	17	27	34	5	35	7
Cc1nnc(NC(=O)C(C)Sc2nnc(CNC(=O)c3ccccc3F)n2C)s1 (stereo not given)	-4	1	21	1	5	-4
O=C(COC(=O)c1ccc(-c2cnc3ccccc3n2)cc1)c1ccccc1	-4	-10	41*	-1	9	-2
COc1ccc2cc(C(=O)N/N=C/c3sc4ccccc4c3O)ccc2c1	16	85*	-25	51*	-8	18
Cc1cc(-c2csc(NC(=O)c3cccc(S(=O)(=O)N(C)C)c3)n2)c(C)n1-c1ccccc1	49*	-12	1	1	-24	4
CCOC(=O)C1=C(N)n2c(s/c(=C\c3ccco3)c2=O)=C(C(=O)OCC)C1c1ccco1 (stereo not given)	21	-4	2	1	-1	18
NC(=S)n1[nH]c(-c2ccc([N+](=O)[O-])cc2)c(N=Nc2ccc(Cl)cc2)c1=O	68*	3	87*	29	107*	4
CN(C)c1ccc(C=C(C#N)C(=O)c2ccccc2)cc1Br	12	·	9	0	4	1
CCc1cccc(OCC2Cn3c(nc4c3c(=O)[nH]c(=O)n4C)O2)c1 (stereo not given)	-4	1	6	-1	-5	-2
O=C1CCCc2oc3c(cc(NS(=O)(=O)c4ccc5c6c(cccc46)C(=O)N5)c4ccccc43)c21	24	-13	-10	3	-23	6
CN(C)S(=O)(=O)c1ccc(-c2csc(N/N=C/c3ccc(O)cc3)n2)cc1	38*	-1	-10	1	-21	12
Cc1cc(C(=O)N/N=C/c2cc(N=Nc3ccccc3)ccc2O)n[nH]1	8	64*	-6	6	5	6
O=C(N/C=C/c1ccco1)NCc1ccccc1	1	41	5	4	61*	6
CC(=O)N(/N=C1\Sc2ccccc2C1=O)c1cccc(C)c1	1	-4	35	3	51*	-1
CCn1cc(C(=O)O)c(=O)c2cc(F)c(N3CCN(C(=S)NC(=O)c4cccc(F)c4)CC3)cc21	5	-25	4	66*	2	-2
O=C(COc1ccc(/C=N/NS(=O)(=O)c2ccccc2)cc1)Nc1ccccc1	4	-4	-1	1	18	0
SMILES	NadD block	Scp-1 inhibitor	SUMO1-SIM PPI	LMPTP block	DNMT1 inh	STEP inh
CC(=O)OC[C@]12CC[C@H]3[C@@](C)(CC[C@H]4C(C)(C)CCC[C@]34C)[C@@H]1CC(C1=CC(=O)OC1O)O2 (stereo not given in full)	32*	·	74*	4	58*	1
O=C(O)CCCN1C(=O)/C(=C/c2cn(-c3ccccc3)nc2-c2cccs2)SC1=S	34*	8	11	24	11	6
Cc1ccccc1N1CC(C(=O)Nc2nnc(SCc3ccccn3)s2)CC1=O (stereo not given)	20	-6	10	0	-2	-2
C[C@@H]1CN([C@@H](C)CO)S(=O)(=O)c2ccc(C#CC3CCCCC3)cc2O[C@@H]1CN(C)Cc1cccnc1	3	·	6	0	-7	5
CCOC(=O)C1=C(C)N=c2s/c(=C\c3ccc(OCC(=O)O)cc3)c(=O)n2C1c1ccc(Cl)cc1 (stereo not given)	16	31	1	17	8	34
Nc1ccc(O)c2c1C(=O)c1ccccc1C2=O	9	80*	13	73*	89*	37*
CCn1c(SCC(=O)Nc2oc(-c3ccccc3)c(-c3ccccc3)c2C#N)nnc1-c1cc(OC)cc(OC)c1	51*	-2	22	5	-1	2
O=C(NCCCN1CCCC1=O)c1cccc(NS(=O)(=O)c2ccc(Br)cc2)c1	-1	-9	2	-1	0	-3
O=C(NCCc1ccccn1)c1c(-c2ccsc2)sc2ccccc12	1	100*	-9	-1	2	0
CCOC(=O)CN1C(=O)N[C@@H](c2cccs2)C(C(C)=O)=C1C	-5	-9	1	0	1	-3
Cc1ccc(NC(=O)C2CCN(S(=O)(=O)c3c(C)noc3/C=C/c3ccco3)CC2)nc1	10	-7	-5	1	-5	-5
CCN(Cc1nc2cc(Cl)ccc2c(=O)[nH]1)C(=O)c1cccc(OCc2c(C)noc2C)c1	8	-8	7	1	-3	-1
Cc1nn(-c2ccccc2)c(N2CCCC2)c1/C=N/NC(=O)c1cc2ccccc2cc1O	39*	-10	5	0	-23	-1

Bioassay records as filed in PubChem BioAssay.
